Measurements of several laboratories.
Protocols differ between the studies behind these lines.
CTSL: Procathepsin L (CTSL, Homo sapiens, UniProt P07711)
MAP4K5: Mitogen-activated protein kinase kinase kinase kinase 5 (MAP4K5, Homo sapiens, UniProt Q9Y4K4)
XDH: Xanthine dehydrogenase/oxidase (XDH, Bos taurus, UniProt P80457)

SMILES	target	read-out	mode	technique	concentration	inhibition [%]
C#Cc1n[nH]c2c(-c3cn([C@@H](C)c4ccccc4)c(=O)[nH]c3=O)cc(F)cc12	Protein kinase C theta type (PRKCQ, Homo sapiens, UniProt Q04759)	enzyme activity	inhibitor		0.1 µM	10.2
O=C(Oc1cncc(Cl)c1)c1cc2c(Cl)cc(Cl)cc2[nH]1	CTSL	enzyme activity	inhibitor		10 µM	14
CC(C)C[C@H](NC(=O)[C@H]1O[C@@H]1C(=O)O)C(=O)NCCCCN=C(N)N	CTSL	enzyme activity	inhibitor		5 nM	39
COc1cc(Nc2ncc(F)c(Nc3ccc4c(n3)NC(=O)C(C)(C)O4)n2)cc(OC)c1OC	MAP4K5	binding		competition with immobilised ligand	10 µM	16
C#Cc1n[nH]c2c(-c3cn(C(C)c4ccccn4)c(=O)[nH]c3=O)cc(F)cc12 (stereo not drawn)	Tyrosine-protein kinase Blk (BLK, Homo sapiens, UniProt P51451)	enzyme activity	inhibitor		1 µM	3.1
c1ccc(C(NCCNC(c2ccccc2)c2ccccc2)c2ccccc2)cc1	XDH	enzyme activity	inhibitor		10 µM	5
CN(C(=O)[C@H](Cc1ccccc1)NC(=O)[C@@H](NC(=O)OCc1ccccc1)C(C)(C)C)N(C#N)CCC(N)=O	CTSL	enzyme activity	inhibitor		50 µM	99
Cn1cc(-c2cccc(N3CCc4c(sc5c4CC(C)(C)C5)C3=O)c2CO)cc(Nc2ccncn2)c1=O	Platelet-derived growth factor receptor alpha (PDGFRA, Homo sapiens, UniProt P16234)	enzyme activity	inhibitor		1 µM	5
N=C(N)c1ccc2cc(OC(=O)c3ccc(N=C(N)N)cc3)ccc2c1	CTSL	enzyme activity	inhibitor		10 µM	57
Cn1cc(-c2cc(F)cc(N3CCn4c(cc5c4CCCC5)C3=O)c2CO)cc(Nc2ccc(N3CCN(C4COC4)CC3)cn2)c1=O	MAP4K5	enzyme activity	inhibitor		0.1 µM	3
CC[C@H](NC(=O)OCc1ccccc1)C(=O)N[C@H](C(=O)N[C@@H](Cc1ccccc1)C(=O)N(C)N(C#N)CCC(N)=O)C(C)(C)C	CTSL	enzyme activity	inhibitor		50 µM	99
NC(=O)Cc1ccccc1	XDH	enzyme activity	inhibitor	absorbance	100 µg/mL	7.3
